Rows were chosen to be rich in hits. Some 3% of all compounds tested hit in one or more screens of this group.
SENP8 block-1: SENP8 protease inhibitors, primary screen, biochemical, luminescence. Sentrin-specific protease 8 (Homo sapiens), Q96LD8. purified SENP8, Z-RLRGG-aminoluciferin cleavage. inhibition, % at 10 µM. 330,000 compounds, 1.2% hits. AID 2540, 2010; in the data active = inhibition above about 50%
Target sequence (Q96LD8 whole entry, looked up): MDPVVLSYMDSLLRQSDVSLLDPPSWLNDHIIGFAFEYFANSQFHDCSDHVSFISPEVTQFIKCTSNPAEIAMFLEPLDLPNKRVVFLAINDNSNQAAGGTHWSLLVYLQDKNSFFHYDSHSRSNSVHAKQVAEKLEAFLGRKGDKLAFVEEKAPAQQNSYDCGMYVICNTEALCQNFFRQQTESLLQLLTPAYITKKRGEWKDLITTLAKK
SENP6 block: SENP6 protease inhibitors, primary screen, biochemical, luminescence, uHTS; Sentrin-specific protease 6 (Homo sapiens), Q9GZR1; Recombinant SENP6 catalytic domain, aminoluciferin luminescence; inhibition, % at 10 µM; 330,000 compounds, 1.8% hits; AID 2599, 2010;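 active = inhibition above about 50% at the single tested dose, limit read from the data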
SENP7 block: SENP7 protease inhibitors, primary screen, biochemical, luminescence, uHTS; recombinant SENP7, Z-RLRGG-aminoluciferin luminescence, 40 min; inhibition, % at 5 µM; 330,000 compounds, 1.5% hits; AID 434973, 2010; Sentrin-specific protease 7 (Homo sapiens), Q9BQF6;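 active = inhibition above about 50% at the single test dose, limit read from the data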
Target sequence (Q9BQF6 706-1050 limits assumed): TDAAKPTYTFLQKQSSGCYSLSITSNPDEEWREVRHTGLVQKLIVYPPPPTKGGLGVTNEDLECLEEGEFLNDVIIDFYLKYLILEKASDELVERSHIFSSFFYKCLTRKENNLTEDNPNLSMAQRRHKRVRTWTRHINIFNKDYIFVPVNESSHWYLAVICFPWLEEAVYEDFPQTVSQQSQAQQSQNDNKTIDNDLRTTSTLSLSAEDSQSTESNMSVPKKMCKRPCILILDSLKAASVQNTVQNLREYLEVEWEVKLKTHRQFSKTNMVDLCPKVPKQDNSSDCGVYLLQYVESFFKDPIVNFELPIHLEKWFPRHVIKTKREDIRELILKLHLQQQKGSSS
Apaf-1 inh: inhibitors of human Apaf-1 apoptosome, primary screen, biochemical, DEVD-Rh110 fluorescence, uHTS; Apoptotic protease-activating factor 1 (Homo sapiens), O14727; reconstituted apoptosome caspase-3 activity; inhibition, % at 20 µM; 330,000 compounds, 0.71% hits; AID 489030, 2010; active = inhibition of at least 40% at 20 µM
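Material: reconstituted apoptosome with Apaf-1, cytochrome c, caspase-9, procaspase-3, dATP; medium: pH 7.5 Hepes buffer with CHAPS, BSA, DTT; also added: cytochrome c and DEVD-Rh110 substrate; timing: 30 min plus 50 min, RT; signal: Rh110 fluorescence intensity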
UBC13 polyUb: UBC13 polyubiquitin chain formation inhibitors, primary screen, biochemical, TR-FRET, uHTS; Ubiquitin-conjugating enzyme E2 N (Homo sapiens), P61088; inhibition, % at 20 µM; 330,000 compounds, 0.47% hits; in the data active = inhibition above about 45%, passing the limit was not always enough
SENP8 block-2: human SENP8 protease inhibitors, primary screen, biochemical, fluorescence, Nedd8 protein substrate, uHTS; recombinant SENP8; inhibition, % at 20 µM; 360,000 compounds, 0.64% hits; AID 602440, 2012; in the data active = inhibition mostly above about 40%, no sharp cut-off; inactive = mostly below about 27%
SENP8 conf: SENP8 protease inhibitors, retest, confirmation, biochemical, luminescence, single concentration | shares compounds with SENP7 block | Recombinant SENP8, Z-RLRGG-aminoluciferin luminescence, 60 min | inhibition, % at 12.5 µM | 6,200 compounds, 40% hits | AID 488912, 2010;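 active = mean inhibition across replicates above about 50%, limit read from the data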
SENP6 confirm: SENP6 protease inhibitors, confirmation, biochemical, luminescence, single concentration; 6,200 compounds, 58% hits; shares compounds with SENP7 block; inhibition, % at 12.5 µM; recombinant SENP6, Z-RLRGG-aminoluciferin luminescence
SENP7 conf: SENP7 protease inhibitors, retest, confirmation, biochemical, luminescence, single concentration; recombinant SENP7, Z-RLRGG-aminoluciferin luminescence, 40 min; 6,200 compounds, 69% hits; inhibition, % at 12.5 µM; shares compounds with SENP7 block
Casp3 select: caspase-3 protease inhibitors, confirmation, selectivity assay for SENP inhibitor project, biochemical, single concentration; shares compounds with SENP7 block; purified caspase-3, Z-DEVD-aminoluciferin luminescence, 60 min; inhibition, % at 12.5 µM; 6,200 compounds, 60% hits; AID 488918, 2010;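 active = mean inhibition above about 50%, limit read from the data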
SENP luc ctr: interferes with luciferase luminescence in SENP counter-screen; shares compounds with SENP7 block; Pre-incubated SENP8/Z-RLRGG-aminoluciferin, luciferase luminescence interference; inhibition, % at 12.5 µM; 6,200 compounds, 39% hits; AID 488919;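 active = mean inhibition above about 50% when retested at one dose, limit read from the data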
Large screens that a line does not name were inactive (follow-up assays come after a bar, where shown).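 The calls were made as follows, unless noted: active = mean inhibition above about 50% in the one-dose retest (limit read from the data); inactive = the rest.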

COc1ccc(/C=C/C(=O)OCC(=O)N2c3ccccc3CC2C)c(OC)c1 (stereo not given)	none (no result: SENP8 block-1, SENP6 block, SENP7 block, Apaf-1 inh, UBC13 polyUb)
CC(O)(c1ccccc1)c1nc(-c2ccc(S(C)(=O)=O)cc2)cs1 (stereo not given)	none (no result: SENP8 block-1, SENP6 block, SENP7 block, Apaf-1 inh, UBC13 polyUb)
CCOC(=O)[C@]12CCC=C1N(CCC1=CCCCC1)C(=O)[C@H](CC(=O)N1CCSCC1)C2	none (no result: SENP8 block-1, SENP6 block, SENP7 block, Apaf-1 inh, UBC13 polyUb)
COc1ccc(NC(=O)C2(C)CCN2Cc2ccc(C(C)C)cc2)cc1OC (stereo not given)	none (no result: SENP8 block-1, SENP6 block, SENP7 block, Apaf-1 inh, UBC13 polyUb)
CC1(C(=O)NS(=O)(=O)c2ccccc2Cl)CCN1C(=O)c1ccccc1CCc1ccccc1 (stereo not given)	none (no result: SENP8 block-1, SENP6 block, SENP7 block, Apaf-1 inh, UBC13 polyUb)
NC(=O)c1ccccc1NC(=O)Nc1cccc(Cl)c1	SENP8 block-1 82, SENP6 block 61, SENP7 block 92 | SENP8 conf 86 | SENP6 confirm 87 | SENP7 conf 99 | Casp3 select 82 | SENP luc ctr 89
CC1(Oc2cccnc2Cl)CCN(Cc2ccc(OC(F)(F)F)cc2)C1 (stereo not given)	none (no result: SENP8 block-1, SENP6 block, SENP7 block, Apaf-1 inh, UBC13 polyUb)
COc1cc(-c2cc(C(=O)Nc3ccc(S(=O)(=O)Nc4ncccn4)cc3)c3ccccc3n2)cc(OC)c1OC	none
CCCC[C@@H]1CC2=C(C(=O)OC(C)(C)O2)[C@@H](c2ccc(Cl)cc2)O1	none (no result: SENP8 block-1, SENP6 block, SENP7 block, Apaf-1 inh, UBC13 polyUb)
COc1ccc(-n2c(O)c(/C=N/NS(=O)(=O)c3cccc([N+](=O)[O-])c3)c3ccccc3c2=O)cc1OC	SENP6 block 53 | SENP8 conf inactive | SENP6 confirm inactive | SENP7 conf inactive | Casp3 select inactive | SENP luc ctr inactive
O=C(NN=Cc1ccc(O)cc1)C(=O)NN=Cc1ccc(O)cc1	none (no result: SENP8 block-1, SENP6 block, SENP7 block, Apaf-1 inh, UBC13 polyUb)
COc1cccc(NC(=O)Nc2ccc3c(c2)nc(C)n3C)c1	SENP8 block-1 78, SENP6 block 91, SENP7 block 90 | SENP8 conf 86 | SENP6 confirm 85 | SENP7 conf 98 | Casp3 select 94 | SENP luc ctr 86
COc1cccc(-c2nc(-c3ccc(C(=O)O)cc3)no2)c1	SENP8 block-1 95.4, SENP6 block 99.0, SENP7 block 97.2 | SENP8 conf 99.2 | SENP6 confirm 99.9 | SENP7 conf 103.2 | Casp3 select 99.1 | SENP luc ctr 86.4
COc1ccc(NS(=O)CCCc2ccccc2)cc1 (stereo not given)	none (no result: SENP8 block-1, SENP6 block, SENP7 block, Apaf-1 inh, UBC13 polyUb)
Cc1nc(NC(=O)c2ccccc2)sc1C	SENP8 block-1 78.1, SENP6 block 89.5, SENP7 block 91.9 | SENP8 conf 90.2 | SENP6 confirm 91.0 | SENP7 conf 100.5 | Casp3 select 94.7 | SENP luc ctr 89.2
CCc1ccc(C(=O)Nc2nc(C)cs2)s1	SENP8 block-1 63, SENP6 block 76, SENP7 block 82 | SENP8 conf 77 | SENP6 confirm 73 | SENP7 conf 93 | Casp3 select 78 | SENP luc ctr 77
Cc1cccc(Nc2nc(-c3ccc(F)cc3)cs2)n1	SENP8 block-1 84.3, SENP6 block 95.6, SENP7 block 84.6 | SENP8 conf inactive | SENP6 confirm 81.3 | SENP7 conf 96.9 | Casp3 select 55.7 | SENP luc ctr inactive
Oc1c(/C=N/c2ccccn2)sc2ccccc12	SENP8 block-1 95, SENP6 block 98, SENP7 block 95 | SENP8 conf 96 | SENP6 confirm 97 | SENP7 conf 102 | Casp3 select 96 | SENP luc ctr inactive
Cc1nc(NC(=O)c2cccnc2Cl)sc1C	SENP6 block 53.6 | SENP8 conf inactive | SENP6 confirm inactive | SENP7 conf 75.1 | Casp3 select 79.6 | SENP luc ctr 60.2
Clc1ccccc1CNCc1ccc2c(c1)OCO2	none (no result: SENP8 block-1, SENP6 block, SENP7 block, Apaf-1 inh, UBC13 polyUb)
CCN(CC(=O)Nc1ccccc1C(F)(F)F)C(=O)c1ccc2c(c1)NC(=O)C(C)S2 (stereo not given)	none (no result: SENP8 block-1, SENP6 block, SENP7 block, Apaf-1 inh, UBC13 polyUb)
O=C(C1CC1)N1CCC(c2nc(-c3ccc(S(=O)(=O)N4CCCC4)cc3)no2)CC1	SENP7 block 83.6 | SENP8 conf inactive | SENP6 confirm inactive | SENP7 conf inactive | Casp3 select inactive | SENP luc ctr inactive
CCC(C)Nc1nc(N)c([N+](=O)[O-])c(Nc2ccccc2OC)n1 (stereo not given)	none
COc1ccc(NC(=O)Nc2cccc(OC)c2)cc1	none
COc1ccc2c(CC(=O)N3CCc4ccccc43)coc2c1	SENP8 block-1 72, SENP6 block 85, SENP7 block 85 | SENP8 conf 81 | SENP6 confirm 81 | SENP7 conf 93 | Casp3 select 81 | SENP luc ctr 61
COc1cccc(NC(=O)Nc2nc(SC)ns2)c1	SENP8 block-1 82, SENP6 block 90, SENP7 block 77 | SENP8 conf 76 | SENP6 confirm 77 | SENP7 conf 96 | Casp3 select 76 | SENP luc ctr 86
COc1cccc(-c2nc(=S)c3c(o2)CCCC3)c1	SENP6 block 65 | SENP8 conf inactive | SENP6 confirm inactive | SENP7 conf 60 | Casp3 select inactive | SENP luc ctr inactive
CN1CCN(c2ccc(NC(=O)Cc3ccccc3)cc2)CC1	none
CCCS(=O)(=O)c1nc(S(=O)(=O)c2ccc(C)cc2)c(NCCN2CCOCC2)s1	SENP6 block 103.6 | SENP8 conf inactive | SENP6 confirm inactive | SENP7 conf inactive | Casp3 select inactive | SENP luc ctr inactive
NCCCCCc1cn([C@@H](CCC(=O)O)C(=O)NCCCCCCCCCCC(=O)N2CCNCC2)nn1	none
Nc1c(-c2ccccc2)cnn1-c1ccccc1	SENP8 block-1 70, SENP6 block 79, SENP7 block 83 | SENP8 conf 75 | SENP6 confirm 72 | SENP7 conf 94 | Casp3 select 88 | SENP luc ctr 78
